Consider three compounds from ChEMBL document CHEMBL1123966, “Ring-substituted [1,2-bis(4-hydroxyphenyl)ethylenediamine]dichloroplatinum (II) complexes: compounds with a selective effect on the hormone-dependent mammary carcinoma” (1988).

The T/C is the result in the treated group divided by that in the control group, in per cent.

The species entered for experiment [1] is Rattus norvegicus. Nature of the experiment: No. of tumors occurring at a dose of 1.9 mg in DMBA - induced hormone dependent mammary carcinoma in rat. The format is functional. In a few lines: (§1)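 DMBA-induced, hormone-dependent mammary carcinoma in Sprague-Dawley rats. Dose is per kg body weight per day, given three times a week, sc, as suspension or solution in polyethylene glycol 400/H2O 1:1, for 4 weeks. Tumors were counted at start (B) and as new tumors (NT). Outcomes were scored as % complete remission (not palpable), partial remission, no change and progression, with % change in tumor area.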

Experiment [2] is filed under the species Rattus norvegicus. Description: Percent of tumors with complete remission at a dose of 1.9 mg in DMBA - induced, hormone dependent mammary carcinoma in rat. Type of experiment: functional. In short, it runs like this:
as §1

For experiment [3], the system named is Mus musculus. Description: Uterotrophic effect in BDF1 mouse at a dose of 1.8 mg/kg (4.6 *10e-6 M/kg). The format is functional, Uterus. In a few lines:
(§2)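 Female BDF1 mice carrying MXT ER+ mammary carcinoma were dosed in olive oil, sc, three times a week, for 6 weeks. At the end of therapy, uterotropic effect = [uterus dry weight (mg)/body weight (g)] × 100, given as mean ± SD and as T/C % versus control. Significance was by the U test.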

The species named for experiment [4] is Rattus norvegicus. Nature of the experiment: Percent change of tumor area at 28 day of therapy at a dose of 1.9 mg in DMBA - induced hormone dependent mammary carcinoma in rat. Type of experiment: functional. In short, it runs like this: as §1
Experiment [5] is filed under the species Rattus norvegicus. Description: Percent of tumors with partial remission at a dose of 1.9 mg in DMBA - induced, hormone dependent mammary carcinoma in rat. The format is functional. In a few lines: as §1
A short description of experiment [6]: Median tumor weight of MXT ER+ determined at the end of 6 week therapy at a dose of 0.6 mg/kg (1.5*10e-6 M/kg). Type of experiment: functional, Mus musculus. In a few lines:
(§3)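 MXT mammary carcinoma (hormone-dependent, ER+) in BDF1 mice. Doses given in olive oil, sc, three times a week, for 6 weeks. Median tumor weight was measured at the end of therapy and expressed as T/C %. Significance was by the Wilcoxon-Mann-Whitney U test.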

The species entered for experiment [7] is Rattus norvegicus. Description: Percent change of in body weight at 7 day of therapy at a dose of 1.9 mg in DMBA - induced hormone dependent mammary carcinoma in rat. Type of experiment: functional.
A short description of experiment [8]: Cell growth inhibition of MXT-ER+ breast cancer cells at a dose of 5.3 mg/kg ([…]). The format is functional, organism-based. The arrangement: dose 5.3 mg/kg. The following applies: Mus musculus, Cancer cell lines. In a few lines:
as §3

For experiment [9], the species on record is Rattus norvegicus. Nature of the experiment: No. of tumors at the beginning of the test at dose of 1.9 in DMBA - induced, hormone dependent mammary carcinoma in 8 rat. The format is functional. In a few lines: as §1
For experiment [10], the species on record is Rattus norvegicus. Description: Percent of tumors with progression at a dose of 1.9 mg in DMBA - induced hormone dependent mammary carcinoma in rat. The format is functional. In short, it runs like this:
as §1

Experiment [11] in a line: Median tumor weight of MXT ER+ determined at the end of 6 week therapy at a dose of 5.3 mg/kg (1.4*10e-5 M/kg). Type of experiment: functional, Mus musculus. In a few lines:
as §3

The species named for experiment [12] is Rattus norvegicus. Nature of the experiment: Percent of tumors with no change at a dose of 1.9 mg in DMBA - induced hormone dependent mammary carcinoma in rat. Type of experiment: functional. In short, it runs like this: as §1
The species entered for experiment [13] is Mus musculus. Description: (§4) Uterotrophic effect in BDF1 mouse measured as([weight of uterus (mg)/body weight (g)] *100). The format is functional. In short, it runs like this: as §2
A short description of experiment [14]: Cell growth inhibition of MXT-ER+ breast cancer cells at a dose of 1.8 mg/kg (4.6 *10e-6 M/kg). The format is functional, organism-based. The arrangement: dose 1.8 mg/kg. As to conditions: Mus musculus, Cancer cell lines. In a few lines:
as §3

Experiment [15] can be described thus: Cell growth inhibition of MXT-ER+ breast cancer cells at a dose of 0.6 mg/kg (1.5*10e-6 M/kg). The format is functional, organism-based. Also on record: dose 0.6 mg/kg. The following applies: Mus musculus, Cancer cell lines. In short, it runs like this: as §3
Experiment [16] concerns Mus musculus. Description: Uterotrophic effect in BDF1 mouse at a dose of 0.6 mg/kg (1.5*10e-6 M/kg). The format is functional, Uterus. In a few lines:
as §2

Experiment [17] is described as follows: Median tumor weight of MXT ER+ (mammary carcinoma) determined at the end of 6 week therapy at a dose of 0.6 mg/kg (1.5*10e-6 M/kg). The format is functional, Mus musculus. In a few lines: as §3
The nature of experiment [18]: Cell growth inhibition of MXT-ER+ breast cancer cells at a dose of 8 mg. Type of experiment: functional. The following applies: Mus musculus; Cancer cell lines. In short, it runs like this: (§5)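 Hormone-dependent MXT mammary carcinoma (ER+) model. Equimolar doses (2 × 10⁻⁵ M/kg) were given sc three times weekly (Mon, Wed, Fri) as a solution or suspension in polyethylene glycol 400/H₂O (1:1); some agents were given in olive oil. Median tumor weight was taken at the end of 6 weeks of therapy and given as T/C %. Significance was tested by the Wilcoxon-Mann-Whitney U test.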

The species entered for experiment [19] is Mus musculus. Nature of the experiment: Median tumor weight of MXT ER+ (mammary carcinoma) determined at the end of 6 week therapy at a dose of 8 mg. The format is functional. In a few lines: (§6)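 BDF1 mice with hormone-dependent MXT mammary carcinoma (ER+). Equimolar dosing at 2 × 10⁻⁵ M/kg, given sc in olive oil three times a week (Mon/Wed/Fri) for 6 weeks. Median tumor weight was taken at the end of therapy and compared with controls by the Wilcoxon–Mann–Whitney U test.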

Experiment [20] is filed under the species Mus musculus. Description: Uterotrophic effect in BDF1 mouse at a dose of 8 mg. The format is functional, Uterus. In a few lines: (§7)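 Uterus of BDF1 mice in the MXT ER+ study. Equimolar dosing at 2 × 10⁻⁵ M/kg, sc in olive oil three times a week (Mon/Wed/Fri). Uterine response = [uterus dry weight (mg)/body weight (g)] × 100, determined at the end of the 6-week therapy; U test.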

For experiment [21], the system named is Mus musculus. Nature of the experiment: Uterotrophic effect in BDF1 mouse at a dose of 4.2 mg/kg (1.4*10^-5 M/kg). The format is functional, organism-based. The arrangement: dose 4.2 mg/kg. The following applies: Uterus. In short, it runs like this: (§8)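 BDF1 mice bearing MXT mammary carcinoma. Dosing sc in water once per week over a 6-week therapy. Median tumor weight and uterine index ([uterus dry weight (mg)/body weight (g)] × 100) were read at the end of therapy; U test (Wilcoxon, Mann, Whitney).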

The test system of experiment [22] is MCF7S. Description: Cell growth inhibition in hormone dependent MCF 7 breast cancer cells. The following applies: Homo sapiens. Type of experiment: functional, cell-based.
The nature of experiment [23]: Cell growth inhibition of MXT-ER- breast cancer cells ata dose of 2 mg/kg. Type of experiment: functional, organism-based. As to conditions: Mus musculus; Cancer cell lines. Also on record: dose 2 mg/kg. In a few lines:
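Hormone-independent MXT mammary carcinoma (ER−) in mice. Equimolar doses (2 × 10⁻⁵ M/kg) were given sc three times a week (Mon, Wed, Fri) in polyethylene glycol 400/H₂O (1:1), or in olive oil for some agents. Median tumor area was measured at the end of a 2-week therapy and expressed as T/C %.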

For experiment [24], the system named is MDA-MB-231. Nature of the experiment: Incorporation of [3H]- thymidine into hormone independent MDA-MB-231 breast cancer cells. Type of experiment: functional, cell-based. The following applies: Homo sapiens.
Experiment [25] has as its system MDA-MB-231. Description: Cell growth inhibition in hormone independent MDA-MB-231 breast cancer cells. The format is functional, cell-based. The following applies: Homo sapiens.
In experiment [26] the test system is MDA-MB-231. Nature of the experiment: Incorporation of [3H]- thymidine in hormone independent MDA-MB-231 breast cancer cells. Type of experiment: functional, cell-based. The following applies: Homo sapiens.
Experiment [27] in a line: Cell growth inhibition of MXT-ER+ breast cancer cells at a dose of 4.2 mg/kg (1.4*10^-5 M/kg). Type of experiment: functional, organism-based. The following applies: Mus musculus, Cancer cell lines. Also on record: dose 4.2 mg/kg. In short, it runs like this:
(§9)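 Hormone-dependent MXT mammary carcinoma in BDF₁ mice. Dosing was sc in water as vehicle: 1.4 mg/kg three times a week, and 4.2 mg/kg once per week. Median tumor weight was taken after 6 weeks of therapy and expressed as T/C %. Significance was tested by the Wilcoxon-Mann-Whitney U test.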

Experiment [28] is described as follows: Cell growth inhibition of MXT-ER+ breast cancer cells ata dose of 2 mg/kg. Also on record: dose 2 mg/kg. As to conditions: Mus musculus; Cancer cell lines. The format is functional, organism-based. In short, it runs like this:
as §5

The species named for experiment [29] is Mus musculus. Described as §4. The format is functional, organism-based.
Experiment [30] is described as follows: Cell growth inhibition of MXT-ER+ breast cancer cells at a dose of 1.4 mg/kg (4.6*10e-6M/kg). The arrangement: dose 1.4 mg/kg. The following applies: Mus musculus, Cancer cell lines. The format is functional, organism-based. In a few lines:
as §9

Experiment [31] deals with Mus musculus. Description: Median tumor weight of MXT ER+ determined at the end of 6 week therapy at a dose of 4.2 mg/kg (1.4*10^-5 M/kg). Type of experiment: functional, organism-based. Also on record: dose 4.2 mg/kg. In a few lines:
as §8

Experiment [32] has as its system Mus musculus. Description: Uterotrophic effect in BDF1 mouse ata dose of 2 mg/kg. The format is functional, organism-based. Also on record: dose 2 mg/kg. As to conditions: Uterus. In a few lines: as §7
For experiment [33], the system named is Mus musculus. Description: Median tumor weight of MXT ER+ determined at the end of 6 week therapy ata dose of 2 mg/kg. Type of experiment: functional, organism-based. Also on record: dose 2 mg/kg. In short, it runs like this:
as §6

The test system of experiment [34] is Mus musculus. Nature of the experiment: Uterotrophic effect in BDF1 mouse at a dose of 1.4 mg/kg (4.6*10e-6M/kg). The format is functional, organism-based. The arrangement: dose 1.4 mg/kg. The following applies: Uterus. In a few lines:
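BDF1 mice bearing MXT mammary carcinoma. Dosing sc in water three times a week for 6 weeks. Uterine index = [uterus dry weight (mg)/body weight (g)] × 100 (± SD), read at the end of therapy; U test.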

The subject of experiment [35] is MCF7S. Description: Incorporation of [3H]- thymidine in hormone dependent MCF-7 breast cancer cells. The format is functional, cell-based. As to conditions: Homo sapiens.
For experiment [36], the system named is Mus musculus. Nature of the experiment: Median tumor weight MXT ER+ determined at the end of 6 week therapy at a dose of 1.4 mg/kg (4.6*10e-6M/kg). The format is functional, organism-based. Also on record: dose 1.4 mg/kg. In short, it runs like this: as §9

Values joined by “and” are separate entries in the source; they are usually repeats but may differ in a detail not shown here. Equal values may be shown once.

On to `NC(c1c(Cl)cc(O)cc1Cl)C(N)c1c(Cl)cc(O)cc1Cl` (stereo unspecified), for which the figures for the No. of tumors in the experiment filed under Rattus norvegicus [1] and in the experiment listed under Rattus norvegicus [9] were 3 and 26, respectively. Besides, the Tumors turned out to be 11% in the experiment listed under Rattus norvegicus [2], 4% in the experiment filed under Rattus norvegicus [5], 78% in the experiment filed under Rattus norvegicus [10] and 7% in the experiment listed under Rattus norvegicus [12]. In addition, the T/C was 239% with Mus musculus [3]; less than 12% in [8]; less than 12% in experiment [14]; less than 18% in [15]; less than 158% in the experiment with Mus musculus [16]. Further, the Change is given as 154% in the experiment listed under Rattus norvegicus [4] and -1.5% in the experiment filed under Rattus norvegicus [7]. For the same compound, the Med tumor weight is on record as 62.5 mg in experiment [6], 61 mg in experiment [11] and 91.5 mg in experiment [17]. In the experiment listed under Mus musculus [13], the Effect was 134 and 201.

On to `CC/C(=C(\c1ccccc1)c1ccc(OCCN(C)C)cc1)c1ccccc1` [TAMOXIFEN], for which the T/C in experiment [18] was 3%; in the experiment listed under Mus musculus [20], 80%. In the experiment filed under Mus musculus [19], the Med tumor weight is 16 mg. For the same compound, the Effect in the experiment listed under Mus musculus [13] was determined as 72.3.

As to CISPLATIN, the T/C with Mus musculus [21] amounted to 118%; in the experiment on MCF7S [22], 11%; in [23], 15%; in the experiment with MDA-MB-231 [25], 26%; in the experiment on MDA-MB-231 [26] it was 17%; in experiment [27] it was 44%. Further, the T/C came out at 3% in experiment [28]; 3% in [30]; 114% in the experiment on Mus musculus [32]; 114% with Mus musculus [34]; 1% with MCF7S [35]. Besides, the ED50 stood at 440 nM with MCF7S [22], 320 nM with MDA-MB-231 [24], 240 nM in the experiment with MDA-MB-231 [25] and 110 nM with MCF7S [35]. For the same compound, the Utreotropic effect in the experiment listed under Mus musculus [29] was 96 and 100. This compound also showed an Effect in the experiment listed under Mus musculus [13] of 95. The results for the Med tumor weight with Mus musculus [31], with Mus musculus [33] and in the experiment with Mus musculus [36] were 222 mg, 15 mg and 15 mg, respectively.
